M4 PAM = positive allosteric modulators of human muscarinic M4 receptor; P08173; 360,000 tested, 0.4% active; activation, % at 3 µM; CHO-K1 hM4/Gqi5, Fluo-8 calcium fluorescence, ACh EC20; 0% = ACh EC20, 100% = maximal ACh; AID 624126;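 active = activation above its plate's cutoff, the mean activation of sample wells plus 3 SD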
Target sequence (P08173 whole entry, looked up): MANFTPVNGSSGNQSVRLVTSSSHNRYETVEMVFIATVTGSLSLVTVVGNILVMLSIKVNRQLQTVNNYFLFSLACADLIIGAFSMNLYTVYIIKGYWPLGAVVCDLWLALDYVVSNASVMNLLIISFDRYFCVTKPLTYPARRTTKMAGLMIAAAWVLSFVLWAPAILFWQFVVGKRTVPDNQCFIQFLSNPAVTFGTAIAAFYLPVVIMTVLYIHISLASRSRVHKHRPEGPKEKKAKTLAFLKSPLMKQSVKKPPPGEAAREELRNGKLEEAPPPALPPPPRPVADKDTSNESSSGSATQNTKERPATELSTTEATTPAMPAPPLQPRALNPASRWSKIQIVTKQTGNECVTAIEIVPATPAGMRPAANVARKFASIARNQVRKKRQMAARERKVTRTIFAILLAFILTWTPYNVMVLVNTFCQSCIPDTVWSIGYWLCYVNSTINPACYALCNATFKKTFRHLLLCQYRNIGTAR
CHRM5 agonist = CHRM5 agonism in calcium assay. CHO-K1 hM5 cells, Fluo-8 calcium fluorescence; 0% DMSO wells, 100% maximal acetylcholine response. activation, % at 3 µM. 360,000 tested, 0.19% active. AID 624037;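 active = activation above the run's mean over test compounds plus 3 SD, cut at about 23% in these data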;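 note: signal is peak over basal fluorescence ratio across the kinetic read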
M4 ag = CHRM4 agonism in calcium assay | CHO-K1 hM4/Gqi5, Fluo-8 calcium fluorescence; vehicle 0%, full acetylcholine response 100% | P08173 | 360,000 tested, 0.14% active | activation, % at 3 µM;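 active = activation above the run mean over all test wells plus 3 SD, cut at about 32% in these data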;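 note: peak over basal fluorescence ratio per well then scaled between controls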
CHRM5 PAM = CHRM5 positive allosteric modulation | P08912 | CHO-K1 hM5, Fluo-8 calcium, ACh EC20 PAM; 0% = ACh EC20, 100% = ACh EC100 | activation, % at 3 µM | 360,000 tested, 0.3% active;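 active = activation above the run cutoff, the mean activation of all test compounds plus 3 SD, cut at about 18% in these data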
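Test system: CHO-K1 hM5 cells / Doses: single-point, 3 µM nominal / Times: Post-acetylcholine fluorescence recording 140 s / Technique: Fluo-8 calcium fluorescence / Measure: Max/basal fluorescence ratio as % of EC20–EC100 ACh window / Benchmarks: low control EC20 acetylcholine (0%), high control EC100 acetylcholine (100%) / Replicates: one well per compound, no replicates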
M4 antag = CHRM4 antagonism in calcium assay; P08173; CHO-hM4 cells, ACh EC80, Fluo-8 calcium fluorescence; inhibition, % at 3 µM; 360,000 tested, 0.73% active; AID 624125;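 active = inhibition above its plate's cutoff, the mean inhibition of sample wells plus 3 SD, cut at about 27% in these data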
M5 antag = blocks acetylcholine activation of human M5 receptor; inhibition, % at 3 µM; P08912; AID 624040; CHO-hM5 cells, Fluo-8 calcium fluorescence, ACh EC80; 360,000 tested, 0.59% active;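 active = inhibition above a per-plate cutoff, the mean of that plate's test compounds plus 3 SD, cut at about 27% in these data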
Of the large screens only hits and unclear results are named; the others gave an inactive call. The list is not random: actives were taken first. Their share in the collection is about 1.9%.

CC(=O)N1CC2([N+](=O)[O-])CN(C(C)=O)CC([N+](=O)[O-])(C1)C2(C)C	M4 PAM 20
O=C(O)c1cc(-c2cccs2)[nH]n1	M4 PAM 28.0
CCCCCc1nc2sc3c(c2c(=O)n1NC(=O)c1ccc([N+](=O)[O-])cc1)CC(C)(C)OC3	M5 antag 34
CCOc1ccc(NC(=O)C[n+]2ccc(N(C)C)cc2)cc1	none
Cc1cc(C(=O)OCC(=O)N2CCOCC2)c2ccccc2n1	M4 PAM 19
Cc1ccc(N(CC(=O)NC2CCCC2)C(=O)CNC(=O)c2cccs2)cc1C	none
Cc1cc(C)n2nc(SCC(=O)N(CCC#N)c3ccccc3F)nc2n1	none
O=[N+]([O-])c1ccc(N2CCOCC2)cc1O	none
COCCN(C(=O)CNC(=O)c1ccco1)C(C(=O)NC1CCCC1)c1ccc(F)cc1 (stereo unspecified)	none
COc1ccc(CCN(Cc2cc3cccc(C)c3[nH]c2=O)C(=O)NC2CCCCC2)cc1OC	M4 antag 31.4
Cc1ccc(C2/C(=C(\O)c3c(C)nc4c(C)cccn34)C(=O)C(=O)N2CCN(C)C)o1 (stereo unspecified)	none
CCn1cc(C(=O)NCCOC)c(=O)c2ccc(C)nc21	none
COc1cccc(NC(=O)Cn2c(=O)n(CCC(=O)NC3CCN(Cc4ccccc4)CC3)c(=O)c3ccccc32)c1	none
CCN(c1ccc(C)cc1C)S(=O)(=O)c1nnc(NC(=O)c2ccco2)s1	none
CCn1c(=NC(=O)C2COc3ccccc3O2)sc2c(OC)ccc(OC)c21 (stereo unspecified)	M4 antag 36
CC(C)N1CCN(CCCc2ccccc2)CC1CCO (stereo unspecified)	none
Cc1oc(C(=O)O)cc1COc1ccccc1Cl	CHRM5 agonist 29.7, CHRM5 PAM 41.8
Cc1cc(C)cc(OCCNC(=O)CCc2ccccc2)c1	none
CCn1c(=O)c([N+](=O)[O-])c(N2CCOCC2)c2ccccc21	none
CN1C(=O)/C(=C/c2ccccc2Cl)Sc2ccc(C(=O)N3CCCC3)cc21	none
COc1ccc(-c2nc(-c3cccc(C(F)(F)F)c3)no2)cc1OC	M4 PAM 29.7
CC(=O)Nc1cc(NC(C)=O)cc(C(=O)OCC(=O)Nc2ccc(S(=O)(=O)NC3=NCCCCC3)cc2)c1	none
COc1cccc(C=Cc2nccc3ccccc23)c1OC	none
CC(C)(C)OC(=O)CC[C@@H](C(=O)NCCCCCCCCCCC(=O)N1CCN(C(=O)OC(C)(C)C)CC1)n1cc(CCCCCNC(=O)OC(C)(C)C)nn1	none
CC(=O)c1cccc(NC(=S)NC(=O)c2ccc(C)cc2)c1	M4 PAM 26
CCCN1C(=O)S/C(=C/c2ccc(N3CCOCC3)o2)C1=O	M4 antag 31
CCOC(=O)Nc1ccc2c(C)cc(=O)oc2c1	none
COC(=O)CNC(=O)CNC(=O)Nc1ccccc1	none
CC1(Oc2cccc(F)c2)CCN(Cc2csc3ccccc23)C1 (stereo unspecified)	none
Cc1cc(O)c(C(C)C)cc1NC(=O)Nc1ccc([N+](=O)[O-])cc1	none
O=C(Nc1ccc(F)cc1)Nc1cccnc1Cl	M4 antag 32.3
Cc1ccc(N2C(=O)N(CC(=O)Nc3ccccc3C)C(=O)C2C)cc1 (stereo unspecified)	CHRM5 PAM 19
Nc1nc(-c2ccccn2)nc(N)c1Cc1ccc(Cl)cc1Cl	M4 antag 81.4
CCOC(=O)[C@]12CCC=C1N(Cc1ccco1)C(=O)[C@H](CC(=O)N1CCOCC1)C2	none
CC1(C(=O)NS(=O)(=O)c2ccc(C#N)cc2)CCN1C(=O)C1(c2ccccc2)CCCC1 (stereo unspecified)	M4 PAM 17.5
O=C(NCCOc1ccc(Cl)cc1)C1CC(=O)N(c2ccc3c(c2)OCCO3)C1 (stereo unspecified)	none
CC1=NOC(=O)/C1=C\c1ccc(-c2ccc(Cl)c(C(=O)O)c2)o1	none
CCN(CC)CCCOC(=O)C(c1ccccc1)c1ccccc1	M4 antag 91, M5 antag 98
CCOC(=O)c1csc(-c2ccc(OC)c(OC)c2)n1	none
CCOC(=O)C1=C(C)N(CCO)C(=O)NC1c1ccccc1 (stereo unspecified)	CHRM5 PAM 19.5
Cc1cc(C)c2c(N)c(C(=O)c3ccccc3)sc2n1	M4 PAM 56, M4 antag 33
COc1cccc(CNC(=O)C2Cc3cc(S(=O)(=O)N4CCCC4)ccc3N2C(C)=O)c1OC (stereo unspecified)	M4 PAM 17
Cc1cc(=O)[nH]c2c1c(-c1ccccc1)nn2C	M4 antag 100
O=C(/C=C/c1ccc(Cl)cc1Cl)NCCN1CCOCC1	M4 PAM 29.5
COc1ccc(NC2=NCC(Cc3ccc(Br)cc3)S2)cc1 (stereo unspecified)	M4 antag 29
O=C(NCc1ccco1)C1c2ccccc2Oc2ccccc21	M4 antag 27.1
CCN(C(=O)/C=C/c1ccc2c(c1)OCO2)c1ccccc1	M4 PAM 23.8, CHRM5 PAM 19.7
Cc1ccc2c(Cl)cc(Cl)c(OCC(=O)NC3CCS(=O)(=O)C3)c2n1 (stereo unspecified)	none
CCNC(=S)Nc1cccc(S(=O)(=O)Nc2ccccc2OC)c1	none
Fc1cc(Cl)ccc1Nc1nc(NCc2ccccc2)nc2ccsc12	none
Cc1ccc(C(=O)NCCn2cc(SCC(=O)Nc3cc(C)on3)c3ccccc32)cc1	CHRM5 agonist 36
O=C(Nc1ccc(F)cc1F)Nc1csc2ccccc12	M5 antag 32.8
OC(C#Cc1ccccc1)(c1ccccc1)c1ccccc1	none
C[N+]1(CC#CC(O)(c2ccccc2)c2ccccc2)CCCC1	M4 antag 98.9, M5 antag 98.8
COc1ccc(-c2csc(NC(=S)NC(=O)c3ccc4ccccc4c3)n2)cc1OC	CHRM5 PAM 18
CC(C)(C)n1nnnc1C(c1ccccc1OC(F)(F)F)N1CCN(C/C=C/c2ccccc2)CC1 (stereo unspecified)	none
COCCN(C(=O)COC(=O)C12CC3CC(CC(Cl)(C3)C1)C2)c1c(N)n(Cc2ccccc2)c(=O)[nH]c1=O	M4 PAM 27
CC(C)C(=O)Nc1ccc(N2CCCC2)cc1	M4 antag 30
COc1ccccc1OCc1ccc(C(=O)N2CCCCC2)o1	M4 PAM 34, CHRM5 PAM 22

Compound activity as filed in PubChem BioAssay.
